Measurements from different studies.
Lines come from different studies, so protocols differ.
Target: RAC-beta serine/threonine-protein kinase (AKT2, Homo sapiens, UniProt P31751)

| Structure (SMILES) | assay | conditions | endpoint | value |
| --- | --- | --- | --- | --- |
| C#Cc1cnc(Nc2ccnc(CO)c2)nc1Nc1ccccc1S(C)(=O)=NC#N (stereo not shown) | cell-free assay | 1 µM | remaining signal | 100% |
| C[C@H]1CC[C@H](n2c3cnccc3c3cnc(Nc4ccc5c(n4)CCN(C(=O)CO)C5)nc32)CC1 | cell-free assay | 1 µM | remaining signal | 100% |
| N#Cc1ccc(NC(=O)Nc2ccccc2)cc1 | cell-free assay, competition with immobilised ligand | 25 µM | remaining binding | 92% |
| Cc1cc(-c2ccnc3[nH]cc(F)c23)cc(F)c1[C@@]1(O)[C@H](C)CN(C2CCS(=O)(=O)CC2)C[C@@H]1C | enzyme activity, inhibitor | 15 nM | remaining activity | 93% |
| CN1CCN(C(=O)c2ccc(NC(=O)Nc3ccc(N(C)c4ccnc(Nc5ccc(CS(C)(=O)=O)cc5)n4)cc3)cc2)CC1 | binding | 1 µM | remaining binding | 100% |
| CC#CC(=O)N1CCC[C@H]1c1nc(-c2ccc(C(=O)Nc3ccccn3)cc2)c2c(N)nccn12 | enzyme activity, inhibitor | 1 µM | inhibition | 0% |
| C1=C/COCc2cc(ccc2OCCN2CCCC2)Nc2nccc(n2)-c2cccc(c2)COC/1 | binding | 0.1 µM | remaining binding | 100% |
| COc1ccc2oc(-c3ccc4nc(N)oc4c3)c/c(=N\c3ccccc3NC(=O)CCN)c2c1 | binding | 1 µM | remaining binding | 93% |
| CCCCC(=O)Nc1ccc(-c2ccc3ncn(CCC)c(=O)c3c2)cn1 | binding, competition with immobilised ligand | 0.5 µM | remaining binding | 100% |
| C=CC(=O)N1CCC([C@@H]2CCNc3c(C(N)=O)c(-c4ccc(Oc5ccccc5)cc4)nn32)CC1 | enzyme activity, inhibitor | 1 µM | inhibition | 1% |
